ChEMBL document CHEMBL2331391, “Peroxisome proliferator-activated receptor-γ mediates the anti-inflammatory effect of 3-hydroxy-4-pyridinecarboxylic acid derivatives: synthesis and biological evaluation” (Eur J Med Chem, 2013)
One block for each molecule: values may come before it. The source made the active and inactive calls. The rule behind the calls is not given here.

Assays:
[1] = Cytotoxicity against human macrophages at 10 '5 uM after 72 hrs by MTT assay; type: cell-based; conditions: macrophage
[2] = Cytotoxicity against human macrophages up to 100 uM after 72 hrs by MTT assay; type: cell-based; conditions: macrophage
Macrophage [3] = experiment: Antiinflammatory activity in human macrophages assessed as inhibition of LPS-induced IL-8 release at 10 uM preincubated for 30 mins before LPS-challenge measured after 24 hrs post challenge by ELISA; type: functional, cell-based
Summary of the method: (§1)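 Human blood PBMC-derived macrophages were used after 10 days of culture. Purity >95% (esterase, CD14, morphology). Cells were pretreated 30 min at 37 °C with compound, then given 100 ng/mL LPS (S. enteritidis) for 24 h. TNFα, IL-1β and IL-8 in conditioned medium were measured by ELISA. Working solutions were endotoxin-tested by LAL (<3 pg/mL).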

[4] = Cytotoxicity against human macrophages at 10 '4 uM after 72 hrs by MTT assay; type: cell-based; conditions: macrophage
Macrophage [5] = experiment: Antiinflammatory activity in human macrophages assessed as inhibition of LPS-induced TNFalpha release at 10 uM preincubated for 30 mins before LPS-challenge measured after 24 hrs post challenge by ELISA; type: functional, cell-based; summary of the method: as §1
Macrophage [6] = experiment: Antiinflammatory activity in human macrophages assessed as inhibition of LPS-induced IL-1beta release at 10 uM preincubated for 30 mins before LPS-challenge measured after 24 hrs post challenge by ELISA; type: functional, cell-based; summary of the method: as §1
Macrophage [7] = experiment: Increase in PPAR-gamma mRNA transcript level in human macrophages at 30 mM by quantitative PCR analysis; type: functional, cell-based
Mus musculus [8] = experiment: Antiinflammatory activity in DSS-induced C57Bl/6 mouse colitis model assessed as inhibition MPO activity in colonic homogenate at 400 mg/kg/day administered intragastrically for 7 days; type: functional
Summary of the method: (§2)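 Male C57Bl/6J mice, 8–10 per group, dosed intragastrically daily for 7 days at 400 mg/kg/day (vehicle 100 µL). From day 2, drinking water carried 3.5% w/vol DSS. Killed 5 days after colitis induction. Full-thickness proximal colon homogenised for MPO activity and IL-1β protein.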

Mus musculus [9] = experiment: Antiinflammatory activity in DSS-induced C57Bl/6 mouse colitis model assessed as inhibition IL-1beta level in colonic homogenate at 400 mg/kg/day administered intragastrically for 7 days; type: functional, organism-based; summary of the method: as §2
CMT93 [10] = experiment: Increase in ROS production in LPS-stimulated mouse CMT93 cells at 10 uM preincubated for 30 mins before LPS-challenge measured after 24 hrs post challenge by DCFDA fluorescence assay in presence of alpha-tocopherol; type: functional, cell-based
Macrophage [11] = experiment: Increase in PPAR-gamma mRNA transcript level in human macrophages at 10 uM by quantitative PCR analysis; type: functional, cell-based
[12] = Antiinflammatory activity in human macrophages assessed as inhibition of LPS-induced TNFalpha release at 5 uM preincubated for 30 mins before LPS-challenge measured after 24 hrs post challenge by ELISA (reference value: 1682 +/-190 ng/ml); type: functional, Macrophage; summary of the method: as §1
[13] = molecular target: Transcription factor p65 (Mus musculus) (UniProt Q04207); experiment: Inhibition of LPS-induced p65 NF-kappaB promoter activation in mouse CMT93 cells at 10 uM preincubated for 30 mins before LPS-challenge measured after 6 hrs post challenge by luciferase reporter gene assay; type: cell-based
Transcription factor p65 (Mus musculus), sequence (Q04207 whole entry): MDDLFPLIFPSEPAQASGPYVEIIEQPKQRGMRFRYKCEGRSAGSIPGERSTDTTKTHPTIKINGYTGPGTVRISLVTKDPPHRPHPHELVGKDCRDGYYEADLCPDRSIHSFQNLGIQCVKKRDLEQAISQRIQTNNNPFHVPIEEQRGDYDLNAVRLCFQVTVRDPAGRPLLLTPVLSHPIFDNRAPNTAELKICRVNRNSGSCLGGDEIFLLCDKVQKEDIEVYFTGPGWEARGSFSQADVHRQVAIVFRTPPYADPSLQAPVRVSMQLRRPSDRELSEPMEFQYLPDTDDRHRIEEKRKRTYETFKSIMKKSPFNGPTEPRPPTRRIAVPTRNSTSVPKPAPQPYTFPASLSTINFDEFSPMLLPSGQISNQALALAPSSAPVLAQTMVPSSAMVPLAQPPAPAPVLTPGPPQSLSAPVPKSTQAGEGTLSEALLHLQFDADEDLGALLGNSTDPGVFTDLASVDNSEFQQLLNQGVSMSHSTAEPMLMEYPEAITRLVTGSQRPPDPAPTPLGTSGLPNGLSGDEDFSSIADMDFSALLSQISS
Summary of the method: (§3)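 CMT-93 cells (1×10⁵/well) were transfected with an NF-κB or PPRE luciferase reporter plus CMV-β-Gal. At 24 h they were treated with compound for 30 min, then with 100 ng/mL LPS for 6 h. Cells were lysed in Tris/EDTA/DTT/Triton buffer and supernatant luciferase was read by luminometer. Results are fold over untreated cells.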

[14] = Antiinflammatory activity in human macrophages assessed as inhibition of LPS-induced IL8 release at 5 uM preincubated for 30 mins before LPS-challenge measured after 24 hrs post challenge by ELISA (reference value: 7.86 +/-0.17 ng/ml); type: functional, Macrophage; summary of the method: as §1
[15] = molecular target: T1, Peroxisome proliferator-activated receptor gamma (Mus musculus) (UniProt P37238); experiment: Induction of PPAR-gamma promoter activity in mouse CMT93 cells at 10 uM by luciferase reporter gene assay; type: cell-based; summary of the method: as §3
T1 sequence (whole entry): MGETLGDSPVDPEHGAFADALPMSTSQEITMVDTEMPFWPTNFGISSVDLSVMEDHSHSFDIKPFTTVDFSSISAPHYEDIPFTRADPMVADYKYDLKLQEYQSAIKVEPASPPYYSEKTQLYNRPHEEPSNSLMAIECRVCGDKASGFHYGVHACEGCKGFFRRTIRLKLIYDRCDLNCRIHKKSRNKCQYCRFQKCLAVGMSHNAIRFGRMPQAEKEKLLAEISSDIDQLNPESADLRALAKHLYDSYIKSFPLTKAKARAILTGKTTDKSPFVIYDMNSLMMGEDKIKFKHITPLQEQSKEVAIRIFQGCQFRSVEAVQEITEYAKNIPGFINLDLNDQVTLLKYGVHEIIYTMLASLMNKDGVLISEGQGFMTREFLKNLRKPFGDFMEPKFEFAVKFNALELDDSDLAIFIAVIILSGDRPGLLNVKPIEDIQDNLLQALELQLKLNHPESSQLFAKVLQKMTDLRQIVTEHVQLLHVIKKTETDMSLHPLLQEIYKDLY

[16] = Antiinflammatory activity in human macrophages assessed as inhibition of LPS-induced TNFalpha release at 10 uM preincubated for 30 mins before LPS-challenge measured after 24 hrs post challenge by ELISA (reference value: 1682 +/-190 ng/ml); type: functional, Macrophage; summary of the method: as §1
[17] = Antiinflammatory activity in human macrophages assessed as inhibition of LPS-induced TNFalpha release at 1 uM preincubated for 30 mins before LPS-challenge measured after 24 hrs post challenge by ELISA (reference value: 1682 +/-190 ng/ml); type: functional, Macrophage; summary of the method: as §1
[18] = Antiinflammatory activity in human macrophages assessed as inhibition of LPS-induced IL8 release at 1 uM preincubated for 30 mins before LPS-challenge measured after 24 hrs post challenge by ELISA (reference value: 7.86 +/-0.17 ng/ml); type: functional, Macrophage; summary of the method: as §1
Macrophage [19] = experiment: Antiinflammatory activity in human macrophages assessed as inhibition of LPS-induced increase in TNFalpha mRNA transcript at 10 uM preincubated for 30 mins before LPS-challenge measured after 24 hrs post challenge by quantitative PCR analysis in presence of PPAR-gamma antagonist PD68235; type: functional, cell-based
[20] = molecular target: Transcription factor p65 (Mus musculus) (UniProt Q04207); experiment: Inhibition of LPS-induced p65 NF-kappaB activation in mouse CMT93 cells assessed as inhibition of in IkBalpha degradation at 10 uM preincubated for 30 mins before LPS-challenge measured after 6 hrs post challenge by Western blot analysis; type: cell-based
Summary of the method: (§4)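 CMT-93 cells were pretreated with 10 µM compound and stimulated with LPS for 6 h. Lysates were run on 10% SDS-PAGE and transferred to PVDF. Blots were probed overnight at 4 °C for phospho-p65, IκBα or COX-2 (1:1000), with HRP detection.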

Macrophage [21] = experiment: Antiinflammatory activity in human macrophages assessed as inhibition of LPS-induced increase in IL8 level at 10 uM preincubated for 30 mins before LPS-challenge measured after 24 hrs post challenge by ELISA in presence of PPAR-gamma antagonist PD68235; type: functional, cell-based
Summary of the method: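 Human macrophages were pre-exposed to 20 µM PPARγ antagonist PD68235 alongside 10 µM compound, then challenged with 100 ng/mL LPS. After 24 h, IL8 protein in conditioned medium was measured by ELISA.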

Macrophage [22] = experiment: Antiinflammatory activity in human macrophages assessed as inhibition of LPS-induced IL8 mRNA transcript accumulation at 10 uM preincubated for 30 mins before LPS-challenge measured after 24 hrs post challenge by quantitative PCR analysis; type: functional, cell-based
Summary of the method: (§5)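 Monocyte-derived human macrophages were pretreated with 10 µM compound, then stimulated with LPS for 24 h. RNA was extracted and TNFα and IL8 transcripts were quantified by real-time RT-PCR with UPL probes. GAPDH served as reference gene.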

[23] = Antiinflammatory activity in human macrophages assessed as inhibition of LPS-induced IL8 release at 10 '-2 uM preincubated for 30 mins before LPS-challenge measured after 24 hrs post challenge by ELISA (reference value: 7.86 +/-0.17 ng/ml); type: functional, Macrophage; summary of the method: as §1
[24] = Antiinflammatory activity in human macrophages assessed as inhibition of LPS-induced TNFalpha release at 100 uM preincubated for 30 mins before LPS-challenge measured after 24 hrs post challenge by ELISA (reference value: 1682 +/-190 ng/ml); type: functional, Macrophage; summary of the method: as §1
[25] = Antiinflammatory activity in human macrophages assessed as inhibition of LPS-induced IL8 release at 100 uM preincubated for 30 mins before LPS-challenge measured after 24 hrs post challenge by ELISA (reference value: 7.86 +/-0.17 ng/ml); type: functional, Macrophage; summary of the method: as §1
[26] = Antiinflammatory activity in human macrophages assessed as inhibition of LPS-induced TNFalpha release at 10 '-3 uM preincubated for 30 mins before LPS-challenge measured after 24 hrs post challenge by ELISA (reference value: 1682 +/-190 ng/ml); type: functional, Macrophage; summary of the method: as §1
[27] = molecular target: Transcription factor p65 (Mus musculus) (UniProt Q04207); experiment: Inhibition of LPS-induced p65 NF-kappaB phosphorylation in mouse CMT93 cells at 10 uM preincubated for 30 mins before LPS-challenge measured after 6 hrs post challenge by Western blot analysis; type: cell-based; summary of the method: as §4
CMT93 [28] = experiment: Increase in ROS production in LPS-stimulated mouse CMT93 cells at 10 uM preincubated for 30 mins before LPS-challenge measured after 30 mins post challenge by DCFDA fluorescence assay (reference value: 2.64 %); type: functional, cell-based
[29] = Antiinflammatory activity in human macrophages assessed as inhibition of LPS-induced IL8 release at 10 uM preincubated for 30 mins before LPS-challenge measured after 24 hrs post challenge by ELISA (reference value: 7.86 +/-0.17 ng/ml); type: functional, Macrophage; summary of the method: as §1
[30] = Antiinflammatory activity in human macrophages assessed as inhibition of LPS-induced IL8 release at 10 '-3 uM preincubated for 30 mins before LPS-challenge measured after 24 hrs post challenge by ELISA (reference value: 7.86 +/-0.17 ng/ml); type: functional, Macrophage; summary of the method: as §1
Macrophage [31] = experiment: Antiinflammatory activity in human macrophages assessed as inhibition of LPS-induced TNFalpha mRNA transcript accumulation at 10 uM preincubated for 30 mins before LPS-challenge measured after 24 hrs post challenge by quantitative PCR analysis; type: functional, cell-based; summary of the method: as §5
CMT93 [32] = experiment: Increase in ROS production in LPS-stimulated mouse CMT93 cells at 10 uM preincubated for 30 mins before LPS-challenge measured after 24 hrs post challenge by DCFDA fluorescence assay in presence of PPAR-gamma antagonist PD68235; type: functional, cell-based
CMT93 [33] = experiment: Increase in ROS production in mouse CMT93 cells at 10 uM measured after 30 mins by DCFDA fluorescence assay (reference value: 2.64 %); type: functional, cell-based
[34] = Antiinflammatory activity in human macrophages assessed as inhibition of LPS-induced TNFalpha release at 10 '-2 uM preincubated for 30 mins before LPS-challenge measured after 24 hrs post challenge by ELISA (reference value: 1682 +/-190 ng/ml); type: functional, Macrophage; summary of the method: as §1
[35] = molecular target: T1, Peroxisome proliferator-activated receptor gamma (Mus musculus); experiment: Induction of PPAR-gamma promoter activity in LPS-stimulated mouse CMT93 cells at 10 uM preincubated for 30 mins before LPS-challenge measured after 6 hrs post challenge by luciferase reporter gene assay; type: cell-based; summary of the method: as §3
[36] = molecular target: Transcription factor p65 (Mus musculus) (UniProt Q04207); experiment: Inhibition of LPS-induced p65 NF-kappaB activation in mouse CMT93 cells assessed as inhibition of in COX-2 expression at 10 uM preincubated for 30 mins before LPS-challenge measured after 6 hrs post challenge by Western blot analysis; type: cell-based; summary of the method: as §4

Compound: Cc1nccc(C(=O)O)c1O
Activity [1]: Toxic
Activity [2]: Non-toxic
inhibition (Macrophage [3]): inactive
Activity [4]: Toxic
inhibition (Macrophage [5]): inactive
inhibition (Macrophage [6]): inactive

Compound: O=C(O)c1ccncc1O
Activity [1]: Toxic
Activity [2]: Non-toxic
inhibition (Macrophage [3]): inactive
Activity [4]: Toxic
inhibition (Macrophage [5]): inactive
inhibition (Macrophage [6]): inactive

Compound: Nc1ccc(O)c(C(=O)O)c1
Activity (Macrophage [7]): Active
inhibition (Mus musculus [8]): Active
inhibition (Mus musculus [9]): inactive

inhibition [13]: Active
Activity [15]: Active
inhibition [20]: Active
inhibition [27]: Active
Activity [35]: Active
inhibition [36]: Active
Compound: C[n+]1ccc(C(=O)O)c(O)c1.[Cl-]
Activity (CMT93 [10]): inactive
Activity (Macrophage [11]): Active
Activity [12]: 1738 ng/mL
Activity [1]: Toxic
Activity [2]: Non-toxic
Activity [14]: 7.34 ng/mL
Activity [16]: 1084 ng/mL
Activity [17]: 1651 ng/mL
Activity [18]: 7.32 ng/mL
inhibition (Macrophage [19]): inactive
inhibition (Macrophage [21]): Active
inhibition (Macrophage [22]): Active
Activity [23]: 7.56 ng/mL
Activity [24]: 1069 ng/mL
inhibition (Macrophage [3]): Active
Activity [25]: 4.43 ng/mL
Activity [4]: Toxic
inhibition (Macrophage [5]): Active
Activity [26]: 1689 ng/mL
Activity (CMT93 [28]): Active
Activity [29]: 5.4 ng/mL
inhibition (Macrophage [6]): Active
Activity [30]: 7.98 ng/mL
inhibition in vivo at 400 mg/kg/day (Mus musculus [8]; C57Bl/6, po, 168 h, route intragastric): 56%
inhibition (Macrophage [31]): Active
Activity (CMT93 [32]): inactive
Activity (CMT93 [33]): Active
Activity [34]: 1654 ng/mL
inhibition (Mus musculus [9]): Active

Compound: CC(=O)Oc1ccccc1C(=O)O
inhibition (Macrophage [3]): Active
inhibition (Macrophage [5]): Active
inhibition (Macrophage [6]): Active
